From ChEMBL document CHEMBL1137074, “Novel N-arylpyrazolo[3,2-c]-based ligands for the glucocorticoid receptor: receptor binding and in vivo activity” (J Med Chem, 2004)
pEC50, pIC50: −log10 of the molar value.

Legend:
Glucocorticoid receptor [1] = biological target: T1, Glucocorticoid receptor (Homo sapiens, UniProt P04150); experiment: Compound was tested for inhibitory activity towards human glucocorticoid receptor
T1 sequence (P04150 whole entry): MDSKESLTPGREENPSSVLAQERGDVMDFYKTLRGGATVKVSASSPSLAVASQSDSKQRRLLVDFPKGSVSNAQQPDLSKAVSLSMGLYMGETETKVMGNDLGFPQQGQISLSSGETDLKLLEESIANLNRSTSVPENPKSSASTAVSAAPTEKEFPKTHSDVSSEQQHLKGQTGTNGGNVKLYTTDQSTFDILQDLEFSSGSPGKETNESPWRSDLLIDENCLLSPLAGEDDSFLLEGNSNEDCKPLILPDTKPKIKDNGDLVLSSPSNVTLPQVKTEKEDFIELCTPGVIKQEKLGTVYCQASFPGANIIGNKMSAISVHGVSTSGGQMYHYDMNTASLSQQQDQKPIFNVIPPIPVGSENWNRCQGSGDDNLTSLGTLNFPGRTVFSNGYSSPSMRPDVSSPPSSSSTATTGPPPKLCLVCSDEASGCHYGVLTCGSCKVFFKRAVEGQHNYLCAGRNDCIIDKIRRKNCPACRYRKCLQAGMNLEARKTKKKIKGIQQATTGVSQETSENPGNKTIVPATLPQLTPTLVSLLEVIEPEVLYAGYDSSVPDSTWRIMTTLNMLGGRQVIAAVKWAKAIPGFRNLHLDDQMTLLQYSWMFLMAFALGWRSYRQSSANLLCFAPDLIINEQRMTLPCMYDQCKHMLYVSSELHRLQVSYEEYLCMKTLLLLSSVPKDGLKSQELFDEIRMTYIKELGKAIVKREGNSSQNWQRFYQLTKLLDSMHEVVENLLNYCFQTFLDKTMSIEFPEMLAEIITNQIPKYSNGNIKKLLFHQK

Mus musculus = experiment: Ability to induce mouse macrophage IL-6 assay in peritoneal exudate cells harvested by […] from C57BI/6 mice.; assay type: functional, cell-based
Procedure, shortened: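 Thioglycolate-elicited peritoneal exudate cells from C57Bl/6 mice, harvested day 3 in PBS/heparin, washed and resuspended at 5.6×10^5 cells/mL in RPMI 1640 with 10% heat-inactivated FCS. Compound (typically 3 μM final) preincubated 1 h at 37 °C, 5% CO2, then LPS or TNF added, 24 h. Supernatant IL-6 read; duplicate wells, three experiments.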

Glucocorticoid receptor [2] = biological target: T1, Glucocorticoid receptor; experiment: Ability to induce human IL-6 assay in A549 lung carcinoma cell line.; assay type: functional, cell-based
Androgen receptor = biological target: T2, Androgen receptor (Homo sapiens, UniProt P10275); experiment: Binding affinity for human androgen receptor
T2 sequence (P10275 whole entry): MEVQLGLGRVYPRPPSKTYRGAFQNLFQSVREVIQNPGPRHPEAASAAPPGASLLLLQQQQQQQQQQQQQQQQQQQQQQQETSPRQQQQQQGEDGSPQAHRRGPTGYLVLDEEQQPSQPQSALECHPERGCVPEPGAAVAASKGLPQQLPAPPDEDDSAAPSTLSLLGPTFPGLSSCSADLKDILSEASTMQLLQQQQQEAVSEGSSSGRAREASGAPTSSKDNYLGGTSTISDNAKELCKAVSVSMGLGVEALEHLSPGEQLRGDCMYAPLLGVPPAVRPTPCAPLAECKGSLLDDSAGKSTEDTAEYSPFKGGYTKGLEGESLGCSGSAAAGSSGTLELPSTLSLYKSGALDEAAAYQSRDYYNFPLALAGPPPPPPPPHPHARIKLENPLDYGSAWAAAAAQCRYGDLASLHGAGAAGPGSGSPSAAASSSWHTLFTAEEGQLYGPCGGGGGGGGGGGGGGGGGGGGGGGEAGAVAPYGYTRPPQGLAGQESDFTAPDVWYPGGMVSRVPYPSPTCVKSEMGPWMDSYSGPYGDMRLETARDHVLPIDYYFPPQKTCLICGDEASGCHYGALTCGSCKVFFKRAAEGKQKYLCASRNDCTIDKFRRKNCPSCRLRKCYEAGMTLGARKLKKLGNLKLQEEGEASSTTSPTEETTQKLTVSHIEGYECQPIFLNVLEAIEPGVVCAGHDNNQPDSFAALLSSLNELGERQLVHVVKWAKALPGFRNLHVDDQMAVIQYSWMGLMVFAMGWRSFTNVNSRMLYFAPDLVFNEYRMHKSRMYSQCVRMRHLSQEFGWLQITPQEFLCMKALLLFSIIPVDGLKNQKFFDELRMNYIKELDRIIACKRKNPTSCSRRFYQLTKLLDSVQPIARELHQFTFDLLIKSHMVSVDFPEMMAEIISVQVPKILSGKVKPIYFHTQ

Estrogen receptor = biological target: T3, Estrogen receptor (Homo sapiens, UniProt P03372); experiment: Binding affinity for human Estrogen receptor alpha
T3 sequence (P03372 whole entry): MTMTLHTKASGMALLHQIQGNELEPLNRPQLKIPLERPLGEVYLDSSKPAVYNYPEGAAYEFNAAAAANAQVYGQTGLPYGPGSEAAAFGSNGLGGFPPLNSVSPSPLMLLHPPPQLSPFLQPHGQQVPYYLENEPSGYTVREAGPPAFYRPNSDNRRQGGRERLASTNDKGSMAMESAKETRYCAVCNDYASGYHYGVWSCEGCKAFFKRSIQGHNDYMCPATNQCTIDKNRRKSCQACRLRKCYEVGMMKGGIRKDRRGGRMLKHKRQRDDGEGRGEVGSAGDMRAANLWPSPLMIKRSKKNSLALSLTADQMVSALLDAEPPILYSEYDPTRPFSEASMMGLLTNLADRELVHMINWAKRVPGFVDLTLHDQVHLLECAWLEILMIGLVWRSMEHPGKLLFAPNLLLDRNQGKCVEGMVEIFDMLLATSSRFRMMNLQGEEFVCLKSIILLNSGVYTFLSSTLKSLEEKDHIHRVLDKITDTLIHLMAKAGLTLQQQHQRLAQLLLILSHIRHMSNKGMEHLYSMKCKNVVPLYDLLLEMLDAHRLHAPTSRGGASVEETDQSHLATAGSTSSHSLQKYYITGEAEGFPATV

Progesterone receptor = biological target: T4, Progesterone receptor (Homo sapiens, UniProt P06401); experiment: Binding affinity towards human progesterone receptor
T4 sequence (P06401 whole entry): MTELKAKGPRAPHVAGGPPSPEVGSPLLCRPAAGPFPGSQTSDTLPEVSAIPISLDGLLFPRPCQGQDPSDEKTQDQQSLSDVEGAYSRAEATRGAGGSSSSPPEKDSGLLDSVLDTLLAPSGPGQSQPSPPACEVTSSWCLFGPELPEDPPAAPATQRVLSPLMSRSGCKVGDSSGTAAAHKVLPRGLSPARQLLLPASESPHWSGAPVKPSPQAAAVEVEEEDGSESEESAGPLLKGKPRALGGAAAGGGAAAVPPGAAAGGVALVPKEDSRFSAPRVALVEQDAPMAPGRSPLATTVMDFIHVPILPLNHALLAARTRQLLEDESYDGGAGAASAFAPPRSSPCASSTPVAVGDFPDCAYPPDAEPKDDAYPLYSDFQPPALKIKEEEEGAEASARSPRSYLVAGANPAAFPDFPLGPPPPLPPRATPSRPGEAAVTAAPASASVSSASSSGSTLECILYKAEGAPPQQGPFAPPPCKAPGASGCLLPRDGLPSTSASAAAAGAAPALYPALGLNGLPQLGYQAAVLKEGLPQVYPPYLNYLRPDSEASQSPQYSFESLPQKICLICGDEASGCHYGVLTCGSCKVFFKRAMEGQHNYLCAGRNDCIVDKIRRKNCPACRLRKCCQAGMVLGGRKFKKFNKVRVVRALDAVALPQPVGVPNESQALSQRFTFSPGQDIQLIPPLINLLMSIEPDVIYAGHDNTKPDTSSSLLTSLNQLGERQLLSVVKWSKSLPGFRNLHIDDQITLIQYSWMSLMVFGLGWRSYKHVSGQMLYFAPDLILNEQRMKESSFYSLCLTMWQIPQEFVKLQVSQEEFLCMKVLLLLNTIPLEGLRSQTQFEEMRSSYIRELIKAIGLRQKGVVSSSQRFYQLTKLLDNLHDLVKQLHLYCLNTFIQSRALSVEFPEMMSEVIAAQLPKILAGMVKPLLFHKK
Procedure, shortened: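 Receptor homogenates from frozen cell pellets in ice-cold KPO4 buffer (10 mM KPO4, 20 mM molybdate, 1 mM EDTA, 5 mM DTT, protease inhibitors), spun 35 000g 1 h at 4 °C. MR: recombinant baculovirus-expressed rat receptor, 2 nM [3H]aldosterone; PR: T-47D cell protein, 5 nM [3H]progesterone.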

[3] = biological target: Mineralocorticoid receptor (Rattus norvegicus) (UniProt P22199); experiment: Binding affinity for rat mineralocorticoid receptor
Sequence of Mineralocorticoid receptor (Rattus norvegicus) (P22199 whole entry, looked up): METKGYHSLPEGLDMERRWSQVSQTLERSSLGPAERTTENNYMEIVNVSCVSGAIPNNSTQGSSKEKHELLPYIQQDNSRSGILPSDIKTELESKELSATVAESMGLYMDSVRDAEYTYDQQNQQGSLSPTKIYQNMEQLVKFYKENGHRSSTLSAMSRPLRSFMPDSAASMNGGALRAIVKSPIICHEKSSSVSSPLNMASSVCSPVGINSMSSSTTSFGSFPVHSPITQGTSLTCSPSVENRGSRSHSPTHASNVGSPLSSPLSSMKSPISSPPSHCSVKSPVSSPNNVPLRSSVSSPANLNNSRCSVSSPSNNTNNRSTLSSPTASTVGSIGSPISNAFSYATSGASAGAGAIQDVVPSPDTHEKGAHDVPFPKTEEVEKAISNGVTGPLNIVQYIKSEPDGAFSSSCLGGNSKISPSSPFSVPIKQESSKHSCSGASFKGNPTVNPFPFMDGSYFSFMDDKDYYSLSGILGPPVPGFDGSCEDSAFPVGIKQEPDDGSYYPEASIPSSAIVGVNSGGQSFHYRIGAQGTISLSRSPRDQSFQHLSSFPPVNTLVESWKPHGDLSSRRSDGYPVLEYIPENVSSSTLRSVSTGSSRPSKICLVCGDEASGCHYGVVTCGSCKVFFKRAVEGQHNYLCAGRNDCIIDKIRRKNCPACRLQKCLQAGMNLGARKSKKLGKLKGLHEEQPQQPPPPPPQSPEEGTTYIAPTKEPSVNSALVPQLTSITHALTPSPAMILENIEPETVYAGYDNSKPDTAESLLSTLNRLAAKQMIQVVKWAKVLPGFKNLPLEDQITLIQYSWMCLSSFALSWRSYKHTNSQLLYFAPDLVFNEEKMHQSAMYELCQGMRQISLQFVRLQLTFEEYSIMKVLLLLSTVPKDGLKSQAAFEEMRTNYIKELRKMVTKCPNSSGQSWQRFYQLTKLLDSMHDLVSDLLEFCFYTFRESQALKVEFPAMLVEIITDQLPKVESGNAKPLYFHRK

Glucocorticoid receptor [4] = biological target: T1, Glucocorticoid receptor; experiment: Ability to induce human glutamine synthetase in skeletal muscle cells; assay type: cell-based
Glucocorticoid receptor [5] = biological target: T1, Glucocorticoid receptor; experiment: Glucocorticoid induced transactivation of human tyrosine amino transferase in HepG2 cells; assay type: functional, cell-based

Row | Compound | pIC50 (Glucocorticoid receptor [1]) | pEC50 (Mus musculus) | pEC50 (Glucocorticoid receptor [2]) | also measured
1 | COc1ccc(C[C@H](O)[C@H]2CCCC3=Cc4c(cnn4-c4ccc(F)cc4)C[C@@]32C)cc1 | 8.20 | 7.18 |  | 
2 | Cc1cc([C@H](O)[C@H]2CCCC3=Cc4c(cnn4-c4ccc(F)cc4)C[C@@]32C)ccc1F | 8.17 | 7.27 | 7.99 | 
3 | C[C@]12Cc3cnn(-c4ccc(F)cc4)c3C=C1CCC[C@@H]2[C@@H](O)c1ccc(O)cc1 | 8.02 | 7.11 | 7.71 | 
4 | CC(C)(C)[C@H](O)[C@H]1CCCC2=Cc3c(cnn3-c3ccc(F)cc3)C[C@@]21C | 7.11 |  |  | 
5 | CC(C)(C)c1ccc(C[C@H](O)[C@H]2CCCC3=Cc4c(cnn4-c4ccc(F)cc4)C[C@@]32C)cc1 | 7.78 | 7.06 | 7.62 | 
6 | C[C@]12Cc3cnn(-c4ccc(F)cc4)c3C=C1CCC[C@@H]2[C@@H](O)c1ccccc1F | 8.14 | 7.24 | 8.57 | 
7 | C[C@H](O)[C@H]1CCCC2=Cc3c(cnn3-c3ccc(F)cc3)C[C@@]21C | 8.06 |  | 7.84 | 
8 | C[C@]12Cc3cnn(-c4ccc(F)cc4)c3C=C1CCC[C@@H]2[C@@H](O)c1ccc(F)cc1 |  |  |  | pIC50 (Androgen receptor): < 5.30; pIC50 (Estrogen receptor): < 5.30; pIC50 (Progesterone receptor): < 6.00; pIC50 [3]: < 5.30
9 | C[C@]12Cc3cnn(-c4ccc(F)cc4)c3C=C1CCC[C@@H]2[C@@H](O)c1ccc(Cl)cc1 | 8.05 | 7.22 | 8.72 | 
10 | C=CC[C@H](O)[C@H]1CCCC2=Cc3c(cnn3-c3ccc(F)cc3)C[C@@]21C | 8.41 | 7.44 | 8.03 | pEC50 (Glucocorticoid receptor [4]): 7.18; pEC50 (Glucocorticoid receptor [5]): 6.18
11 | C[C@]12Cc3cnn(-c4ccc(F)cc4)c3C=C1CCC[C@@H]2[C@@H](O)Cc1ccc(F)cc1 | 8.55 | 8.43 | 8.49 | pEC50 (Glucocorticoid receptor [4]): 7.27; pEC50 (Glucocorticoid receptor [5]): 6.00
